# Results published in PubChem BioAssay AID504383 (The Scripps Research Institute Molecular Screening Center, 2011).
# Out of some 2,500 compounds screened, about 1,200 (48%) were called active.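 The calls were made as follows: active = mean activation above the low control average plus 3 SD, as set in the primary screen (cut at about 12% in these data); inactive = the rest.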 The set was probably picked from earlier hits. The list shows a part of the results.
# Molecular target: Troponin I, cardiac muscle (Homo sapiens) + Troponin T, cardiac muscle (Homo sapiens) + Troponin C, slow skeletal and cardiac muscles (Homo sapiens) (UniProt P19429+P45379+P63316)
# Test: calcium sensitizers of cardiac thin filaments – biochemical, IANBD-TnC fluorescence, triplicate, confirmation (AID 504383);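 also: 0% = DMSO at 0.472 mM calcium and 100% = DMSO at 2.9 mM calcium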
# Conditions: IANBD-labeled cardiac RTF, Ca2+ sensitivity fluorescence; at 7.2 µM; active compounds read high; scaled from EC20 to saturating calcium; tested at EC20 calcium, 0.472 mM
# Procedure, shortened: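 Test system: labelled regulated thin filament protein complex. Dosing: single nominal compound dose of 7.2 µM. Benchmarks: EC20 and EC100 calcium wells. Read-out basis: fluorescence gain scaled between EC20 and EC100 calcium controls. Probe or stimulus: submaximal calcium at 0.472 mM (EC20). Technique: fluorescence. Times: 15 min compound exposure, 25 °C.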
row,Structure (SMILES),activation
1,CCCCCCSc1ccc([C@@H]2[C@H]3C(=O)N(CC)C(=O)[C@H]3[C@]3(C(=O)OC)CCCCN23)cc1OC,6.92% (inactive)
2,COc1ccc(N2CCN(C(=O)c3ccc(OCC4CCCO4)cc3)CC2)cc1 (configuration not stated),71% (active)
3,Fc1ccc(-c2nc3ccncc3[nH]2)cc1,13% (active)
4,O=C(c1ccccc1)c1ccc(O)cc1O,89.6% (active)
5,CN(Cc1ccccc1)C(=O)c1[nH]cnc1C(=O)NCc1ccccc1,59.9% (active)
6,Cn1nc(-c2ccccc2)c2nc3ccccc3nc21,8.34% (inactive)
7,CCOC(=O)N1CCC(NC(=O)c2cnn3c2NC(c2ccco2)CC3C(F)(F)F)CC1 (configuration not stated),18% (active)
8,O=C(NCCCN1CCOCC1)C(=O)NCc1ccco1,9.34% (inactive)
9,CN1/C(=C\C=C2/SC(=S)N(CC(=O)O)C2=O)C(C)(C)c2ccccc21,7.05% (inactive)
10,Cc1ccc(Cn2cc(CCC(=O)O)c3ccccc32)cc1,16.7% (active)
11,CCc1ccc(Nc2n[n+](-c3ccccc3)c(-c3ccc(N(CC)CC)cc3)s2)cc1,5.32% (inactive)
12,CC(C)C[C@@H](CN=[N+]=[N-])N1CCN(C)CCC1=O,-0.6% (inactive)
13,CN1/C(=C\C=C(/C#N)C(=O)Nc2ccccc2F)C(C)(C)c2ccccc21,5.14% (inactive)
14,COc1cc2c(cc1OC)-c1cc3ccc4c(c3c[n+]1CC2)OCO4,15.6% (active)
15,CC1=NN(C(=O)c2ccccc2-n2cccc2)C(O)(C(F)(F)F)C1 (configuration not stated),15.7% (active)
16,Nc1ccc2c3c(cccc13)C(=O)N(c1ccccc1)C2=O,10.9% (inactive)
17,O=c1c(O)c(-c2cccs2)oc2ccc(Cl)cc12,4.87% (inactive)
18,O=S(=O)([N-]c1nc2ccccc2nc1-[n+]1ccc(-c2ccncc2)cc1)c1ccccc1,4.89% (inactive)
19,CC(C)(ONC(=O)Nc1ccccc1Cl)C(=O)O,833% (active)
20,CCCOc1ccc(-c2nn(-c3ccccc3)cc2/C=C2\SC(N)=NC2=O)cc1,-0.61% (inactive)
21,Cc1ccnc(NC(=O)c2ccc(Br)s2)c1,5.46% (inactive)
22,O=C1c2cccc3c(N4CCCCC4)ccc(c23)C(=O)N1CCO,185% (active)
23,COc1ccc(-c2nn(CCC(=O)O)cc2/C=C2\SC(N)=NC2=O)cc1,8.42% (inactive)

row,Structure (SMILES),activation
1,Cc1ccccc1-n1c(=O)n(CCc2ccccc2)c(=O)c2[nH]cnc21,8.97% (inactive)
2,CN(N=Nc1nc[nH]c1C(=O)NN)C1CCCCC1,12.9% (active)
3,CCOC(=O)c1c(C)oc2c1c(C=NCCO)c(O)c1ccccc12,4.94% (inactive)
4,C=CCn1c(=O)[nH]c2nc3cc(N=CN(C)C)c(C)cc3nc2c1=O,69.7% (active)
5,Cc1ccc(N=Cc2sc(O)c3ccccc23)cc1,7.98% (inactive)
6,O=C(Nc1cnn(Cc2c(Cl)cccc2Cl)c1)C(c1ccccc1)c1ccccc1,4.3% (inactive)
7,CCn1c(Cc2ccccc2)nnc1SCC(=O)OC(C)C,11.8% (active)
8,CC(=O)N1CCc2c(sc(NC(=O)C3CCCN3S(=O)(=O)c3cccs3)c2C(N)=O)C1 (configuration not stated),39.1% (active)
9,O=C1c2cccc3c(O)ccc(c23)C(=O)N1Cc1ccccc1,33.7% (active)
10,CCn1c(SCC(=O)NNC(=O)c2ccco2)nnc1-c1ccco1,-0.46% (inactive)
11,CC1CC1c1ccc(/C=C(\C#N)C(=O)Nc2ccc(Cl)cc2Cl)o1 (configuration not stated),19.9% (active)
12,CCC(=O)N/C(=N/c1nc(C)cc(C)n1)Nc1ccccc1,7.51% (inactive)
13,O=C1NC(c2cccc([N+](=O)[O-])c2)Oc2ccccc21 (configuration not stated),10.3% (inactive)
14,Cc1ccc(C(=O)NCC(=O)OCC(=O)c2ccc(Cl)s2)cc1,232% (active)
15,CN1C=CC2=C(C#N)C(N)C(C#N)(C#N)C(c3ccccc3)C2C1 (configuration not stated),4.16% (inactive)
16,CC(C)OC(=O)CC(=O)CSc1nc(-c2ccc(F)cc2)cc(-c2ccccc2)c1C#N,38.9% (active)
17,C=CCOc1ccc(/C=C2\SC(=Nc3cccnc3)NC2=O)cc1,6.73% (inactive)
18,O=C1CCC(=O)N(O)CCCCCNC(=O)CCC(=O)N(O)CCCCNC(=O)CCC(=O)N(O)CCCCCN1,1.89% (inactive)
19,COc1cccc2c1OC1(C)CC2NC(=O)N1Cc1ccccc1 (configuration not stated),10.4% (inactive)
20,CC1(C)CCN2CCC(C)(C)c3c(O)ccc1c32,42.4% (active)
21,O=C(Nc1cccc(Cl)c1)c1cc(S(=O)(=O)NCCc2ccc(Cl)cc2)ccc1F,13.9% (active)
22,Cc1ccc(OCCCC(=O)NC2CCCCC2)cc1,4.78% (inactive)
23,C=C(C)c1cccc(C(C)(C)NC(=O)Nc2cccnc2)c1,15.5% (active)

row,Structure (SMILES),activation
1,N#CCCN(C(=O)c1ccco1)c1ccccc1,4250% (active)
2,CCOC(=O)C1=C(COC(=O)c2ccc3ccccc3c2O)NC(=O)NC1C (configuration not stated),6.83% (inactive)
3,CCc1ccc(-n2c(O)c(C=NCCN(CC)CC)c(=O)[nH]c2=O)cc1,20.8% (active)
4,CC(C)CC1=NN2C(=N)/C(=C\c3coc4ccccc4c3=O)C(=O)N=C2S1,13.7% (active)
5,Cc1cc(C)n2nc3nc4c(cc3c2n1)CCCC4,89.3% (active)
6,Cn1c(=O)cc(SCC(=O)NCC2COc3ccccc3O2)c2ccccc21 (configuration not stated),7.4% (inactive)
7,CCn1c(=N)n(CC(O)c2ccccc2)c2ccccc21 (configuration not stated),9.44% (inactive)
8,COCCOC(=O)/C(=C/c1ccc(OC(=O)c2ccccc2)cc1)C(C)=O,8.35% (inactive)
9,COc1cc(OC)c(OC)cc1/C=C1/Cc2ccccc2C1=O,8.78% (inactive)
10,O=C(CSc1ccc(Cl)cc1)Nc1nnc(-c2cccc([N+](=O)[O-])c2)s1,-1.31% (inactive)
11,CCNc1ccc2noc3c2c1C(=O)c1ccccc1-3,15.8% (active)
12,CCN(CC)c1ccc(/C=c2\sc3nnc(-c4ccccc4Cl)n3c2=O)cc1,72.8% (active)
13,COc1cc(/C=N/NC(=O)c2cc(-c3ccccc3Cl)nc3ccccc23)cc(OC)c1O,15.8% (active)
14,Cn1c(C(=O)NCCCN2CCCCCC2)cc2c(=O)n(C)c3ccccc3c21,18.9% (active)
15,CC(=O)Nc1ccc(SCC(=O)NNC(=O)CN(C)S(=O)(=O)c2ccc(C)cc2)cc1,98% (active)
16,Fc1ccc(-c2nnc(-c3ccc(Cl)cc3Cl)o2)cc1,54% (active)
17,CCCNC(=O)Cn1c(=O)/c(=C/c2ccc(-c3ccc([N+](=O)[O-])cc3)o2)s/c1=C\C(=O)C(C)(C)C,29.9% (active)
18,Cc1nn(Cc2c(F)c(F)c(F)c(F)c2F)c(C)c1NC(=O)c1nn(C)c(C)c1Br,9.42% (inactive)
19,Cc1ccc(-c2nc3sc(C#N)c(N)n3c(=O)c2C#N)cc1,6.97% (inactive)
20,CCCN1C(=O)S/C(=C/c2ccc(N3CCOCC3)o2)C1=O,94.3% (active)
21,CCC(CC)c1nc(C#N)c(NC(C)c2ccccc2)o1 (configuration not stated),3.34% (inactive)
22,COc1ccc(CCNc2cc(C)[nH]c(=O)c2)cc1OC,5.18% (inactive)
23,COc1ccc(N2CCN(c3ccc([N+](=O)[O-])cc3Cl)CC2)cc1,41.8% (active)

row,Structure (SMILES),activation
1,O=C(CS(=O)(=O)c1cn(Cc2ccc(F)cc2)c2ccccc12)N1CCOCC1,1.62% (inactive)
2,C/C(=N\NC(=O)c1cc2c(s1)CCC(C)C2)c1ccc[nH]1 (configuration not stated),5.66% (inactive)
3,NS(=O)(=O)c1ccc(-c2ccc(/C=C3\SC(=S)N(C4CCS(=O)(=O)C4)C3=O)o2)cc1 (configuration not stated),17.8% (active)
4,N#C/C(=C\c1ccc(Sc2ccc(Cl)cc2)o1)c1nc2ccccc2[nH]1,7.23% (inactive)
5,Nc1ccn([C@H]2C[C@H](O)[C@@H](CO)O2)c(=O)n1,11.1% (inactive)
6,Oc1[nH]c2ccccc2c1N=Nc1cccc(Cl)c1,7.29% (inactive)
7,CN(C)c1ccc(/C=C/c2nc3ccccc3c(=O)[nH]2)cc1,9.5% (inactive)
8,COc1ccc(/C=C2\Oc3cc(OCC(=O)N4CCC[C@H]4C(=O)O)ccc3C2=O)c(OC)c1,17.4% (active)
9,Cc1cc(C)c(C#N)c(SCc2nnc(-c3ccccc3)o2)n1,50.8% (active)
10,Cc1ccc(Cn2nc(C)c(NC(=O)C3(C)CC3(Br)Br)c2C)cc1 (configuration not stated),17.1% (active)
11,CCCC(CCC(=O)Nc1ccc(S(N)(=O)=O)cc1)C(=O)O (configuration not stated),8.1% (inactive)
12,O=C(c1ccccc1Nc1ccc(SC(F)F)cc1)N1CCCCC1,5.45% (inactive)
13,O=C1/C(=C/c2c[nH]c3ccccc23)CCC/C1=C\c1c[nH]c2ccccc12,7.19% (inactive)
14,COc1ccc(OC)c2[nH]c(=O)c(CCNS(=O)(=O)c3ccc(Cl)cc3)cc12,1.64% (inactive)
15,COc1ccc2c(n1)Sc1nc3ccccc3nc1N2,6.52% (inactive)
16,O=[N+]([O-])c1ccc(N/N=C/c2ccc(OCc3cccc4ccccc34)cc2)nc1,8.03% (inactive)
17,COc1ccc(Cl)cc1NC(=O)CN(C)C(=O)c1ccc(N2CCCCCC2)c([N+](=O)[O-])c1,59.6% (active)
18,CN(C)c1ccc(/C=C2\N=C(C(C)(C)C)OC2=O)cc1,7.46% (inactive)
19,CCN(CC)CCCC(C)n1c2nc(=O)[nH]c(=O)c-2nc2cc(Cl)ccc21 (configuration not stated),7.49% (inactive)
20,C=CCNC(=S)NNC(=O)c1ccc(OCC(C)C)cc1,4.58% (inactive)
21,O=S(=O)(c1ccc(NC(=S)Nc2ccccc2)cc1)N1CCOCC1,24.5% (active)
22,Cc1ccc2c(c1)c(/C=C/c1cc[n+](C)cc1)c(C)n2C,11% (inactive)
23,O=c1c2ccccc2nc(SCc2nc(-c3ccccc3)no2)n1-c1ccc(F)cc1,2.61% (inactive)
